Source: ChEMBL document CHEMBL4665798, “Novel Human Urate Transporter 1 Inhibitors as Hypouricemic Drug Candidates with Favorable Druggability” (J Med Chem, 2020)

Experiments:
[1] = target: T1, Solute carrier family 2, facilitated glucose transporter member 9 (Homo sapiens, UniProt Q9NRM0); experiment: Inhibition of GLUT9 (unknown origin)
T1 sequence (Q9NRM0 whole entry): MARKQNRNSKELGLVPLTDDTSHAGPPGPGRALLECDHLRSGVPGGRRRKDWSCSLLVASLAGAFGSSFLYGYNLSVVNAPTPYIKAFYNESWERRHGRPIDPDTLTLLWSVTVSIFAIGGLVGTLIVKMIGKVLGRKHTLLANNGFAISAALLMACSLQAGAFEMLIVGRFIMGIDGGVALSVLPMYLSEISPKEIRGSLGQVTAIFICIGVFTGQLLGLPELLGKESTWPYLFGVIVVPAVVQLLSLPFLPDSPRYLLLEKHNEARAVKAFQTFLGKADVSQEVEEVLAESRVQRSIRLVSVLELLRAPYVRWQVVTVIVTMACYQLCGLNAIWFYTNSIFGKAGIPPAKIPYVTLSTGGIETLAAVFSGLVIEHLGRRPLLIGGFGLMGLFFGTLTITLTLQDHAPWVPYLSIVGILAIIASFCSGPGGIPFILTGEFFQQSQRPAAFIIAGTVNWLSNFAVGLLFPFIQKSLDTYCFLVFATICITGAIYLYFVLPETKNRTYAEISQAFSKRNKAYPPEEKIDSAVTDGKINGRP

[2] = Oral bioavailability in Sprague-Dawley rat at 10 mg/kg by LC-MS analysis; format: ADME, organism-based; settings: in vivo
In short: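 Male Sprague-Dawley rats, two groups, dosed iv or orally; compound in PEG 400/normal saline (70/30, V/V). Oral blood from sinus jugularis at 5 min to 24 h, plasma by centrifugation at 2200 g, stored -20 °C. Plasma with internal standard precipitated by methanol, quantified by LC-MS against spiked blank-plasma standard curves. Mean ± SD, n = 5.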

[3] = AUC (0 to t) in male Kunming mouse at 2 mg/kg, po by LC-MS/MS analysis; format: ADME, organism-based; set-up: dose 2 mg/kg; settings: in vivo
In short: (§1)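 Male Kunming mice, ten in total, split into five groups; single oral dose in PEG 400/normal saline (70/30, v/v). Blood taken from submandibular or saphenous vein into K2EDTA tubes at 0.25, 0.5, 1, 2, 4, 8, 24, 48, 72 h. Plasma spun at about 4 °C and kept at -70 °C. Acetonitrile precipitation with dexamethasone internal standard, then LC-MS/MS against plasma standard curves.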

[4] = MRT (0 to infinity) in male Kunming mouse at 2 mg/kg, po by LC-MS/MS analysis; format: ADME, organism-based; settings: in vivo; in short: as §1
[5] = species: Rattus norvegicus; experiment: Potency index, ratio of lesinurad to test compound for hypouricemic activity in rat model of xanthine/potassium oxonate-induced acute hyperuricemia assessed as decrease in serum uric acid level; format: functional
[6] = Cmax in male Kunming mouse at 50 mg/kg, po by LC-MS/MS analysis; format: ADME, organism-based; set-up: route oral, dose 50 mg/kg; settings: in vivo; in short: as §1
[7] = MRT (0 to infinity) in male Kunming mouse at 500 mg/kg, po by LC-MS/MS analysis; format: ADME, organism-based; settings: in vivo
In short: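 Male Kunming mice given oral compound in PEG 400/normal saline (70/30, V/V). Blood from submandibular or saphenous vein into K2EDTA tubes at 0.25 to 72 h. Plasma spun at 3200g near 4 °C, kept -70 °C, precipitated with acetonitrile plus dexamethasone internal standard. Quantified by LC-MS/MS against spiked blank-plasma standard curves.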

[8] = target: T2, Solute carrier family 22 member 12 (Homo sapiens, UniProt Q96S37); experiment: Potency index, ratio of lesinurad IC50 to test compound IC50 for inhibition of human URAT1 expressed in HEK293T cells assessed as reduction in [14C]uric acid uptake preincubated for 15 mins followed by [14C]uric acid addition by liquid scintillation counting method; format: cell-based
T2 sequence (Q96S37 whole entry): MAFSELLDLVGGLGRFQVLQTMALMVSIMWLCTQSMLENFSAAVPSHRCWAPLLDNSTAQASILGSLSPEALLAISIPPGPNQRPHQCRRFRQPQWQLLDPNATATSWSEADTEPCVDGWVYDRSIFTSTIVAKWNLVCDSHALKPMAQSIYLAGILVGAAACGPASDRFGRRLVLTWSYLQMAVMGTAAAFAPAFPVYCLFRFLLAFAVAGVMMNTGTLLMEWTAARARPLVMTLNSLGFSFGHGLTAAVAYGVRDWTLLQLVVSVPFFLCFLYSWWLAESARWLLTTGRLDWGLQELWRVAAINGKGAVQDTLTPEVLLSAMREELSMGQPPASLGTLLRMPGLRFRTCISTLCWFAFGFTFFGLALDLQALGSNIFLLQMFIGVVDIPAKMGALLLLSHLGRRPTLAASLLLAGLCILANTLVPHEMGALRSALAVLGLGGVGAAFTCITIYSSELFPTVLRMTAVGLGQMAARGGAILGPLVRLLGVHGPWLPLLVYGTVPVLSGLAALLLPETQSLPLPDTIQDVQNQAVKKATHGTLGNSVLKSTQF

Structure (SMILES) | IC50 [1] [µM] | bioavailability [2] [%] | AUC(0-t) [3] [ng·h/mL] | MRT inf [4] [h] | Ratio [5] | Cmax [6] [ng/mL] | MRT inf [7] [h] | Ratio IC50 [8]
O=C(CSc1nnc(Br)n1-c1ccc(C2CC2)c2ccccc12)NS(=O)(=O)c1ccc(Br)cc1 | 31.7 | 63.4 | – | – | – | – | – | –
CC(Sc1nc2ncccc2n1-c1ccc(C2CC2)c2ccccc12)C(=O)O (racemic) | – | – | 13000 | 6.44 | 1.6 | 37900 | 15.7 | > 8
